Compound activity: PubChem, Broad Institute
This is a sample that favours compounds with a hit; in the whole collection about 2.9% have one here.
dFosB act: activators of mouse delta FosB homodimer; P13346; purified delta FosB, TAMRA-CDK5 oligo fluorescence polarization; percent of positive-control signal above neutral wells; activation, % at 25 µM; actives 0.99% (n = 340,000); AID 493131;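 active means mean activation above about 17%, with every replicate also reaching it, limit read from the data, passing the limit was not always enough; inconclusive means only one of the two conditions met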
Cneo AK release: causes C. neoformans cell lysis; lysis activity, % at 15 µM; actives 0.2% (n = 360,000); adenylate kinase release luminescence, 4 h; normalised: neutral wells 0, clomiphene wells 100;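 active means mean lysis activity across replicates of at least 80%, whatever share of replicates individually reach that level; inactive means mean lysis activity below 80%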
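Assay system: C. neoformans cells. Amount: yeast cell density of 5 × 10^6 cells/mL. Technique: AK luminescence. Buffer or medium: YPD. Times: static 4 h at 37 °C with compound, 1 h detection. Dosing: single-point compound dose. Read-out: lysis from increased AK signal.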
CDK5 inh: CDK5/p35 (human) kinase inhibition; inhibition, % at 10 µM; AID 488839; Recombinant CDK5/p35, ADP-Glo luminescence, 60 min; Q00535+Q15078; actives 0.01% (n = 330,000);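 active means highest replicate inhibition of at least 50% and at least 75% of replicates reaching 50%; inconclusive means only one of the two criteria met; inactive means both criteria failed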;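 further: plate controls were DMSO neutral control for no effect and GW8510 at 10 µM for full effect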
Target sequence (Q00535 whole entry, looked up): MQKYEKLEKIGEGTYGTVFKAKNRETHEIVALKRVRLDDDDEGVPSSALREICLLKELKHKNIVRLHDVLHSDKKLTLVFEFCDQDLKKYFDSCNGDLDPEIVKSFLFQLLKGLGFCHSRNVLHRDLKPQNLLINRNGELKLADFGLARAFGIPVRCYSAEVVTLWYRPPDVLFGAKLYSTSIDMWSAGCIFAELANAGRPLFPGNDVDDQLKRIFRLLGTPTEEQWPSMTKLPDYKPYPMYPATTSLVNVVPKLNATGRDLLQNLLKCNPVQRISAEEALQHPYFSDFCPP
Target sequence (Q15078 whole entry, looked up): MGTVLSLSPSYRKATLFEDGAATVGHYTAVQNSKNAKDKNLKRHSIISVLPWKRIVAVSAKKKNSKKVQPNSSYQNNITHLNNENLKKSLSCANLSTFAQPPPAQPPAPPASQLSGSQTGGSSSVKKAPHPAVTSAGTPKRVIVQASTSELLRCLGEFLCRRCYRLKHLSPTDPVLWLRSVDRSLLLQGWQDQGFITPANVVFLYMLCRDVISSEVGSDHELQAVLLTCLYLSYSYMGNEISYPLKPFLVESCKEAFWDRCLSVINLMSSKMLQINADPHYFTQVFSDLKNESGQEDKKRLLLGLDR
PAX8 reporter: lowers PAX8-driven luciferase in RMG-I cells. RMG-I TPO-luciferase reporter, SteadyGlo, 24 h. inhibition, % at 12.6 µM. actives 1.2% (n = 360,000);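 active means mean replicate inhibition at least 60% with every replicate also reaching 60%; inconclusive means only one of the two criteria is met; inactive means mean below 60% and not all replicates reaching 60%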;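 further: luciferase light reporting Pax8 driven TPO promoter activity; plate controls were median of neutral control wells for no effect and mitoxantrone controls for full effect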
GSIS activator: primary screen for activators of insulin secretion dependent on glucose, INS-1E cells, GLuc reporter luminescence; INS-1E GLuc reporter insulin secretion, 2-3 h; activation, % at 16.6 µM; actives 0.61% (n = 370,000); AID 743287;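 active means lowest replicate activation of at least 40%, so every replicate reaches that level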;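 further: 0% = median of neutral control wells and 100% = median of IBMX positive control wells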
Env fusion inh: HIV envelope-mediated fusion inhibition | inhibition, % at 12.3 µM | HeLa-JRFL Env/CEM21 cell fusion, luciferase | actives 1.1% (n = 360,000) | AID 651610;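 active means mean replicate inhibition score of at least 50 and every replicate individually at or above 50; inconclusive means only one of the two criteria met; inactive means mean below 50 and not all replicates reaching 50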;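 further: 0% = plate neutral controls and 100% = maraviroc near 300 nM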
Starred values were filed as active, the others as inactive; u = inconclusive; x = not tested or not shown; ! = not active in a repeat; [ ] = dose if it differs, or a comment.

SMILES	dFosB act	Cneo AK release	CDK5 inh	PAX8 reporter	GSIS activator	Env fusion inh
Cc1cccc(-n2c(C)c(C)c3c(N)ncnc32)c1	5.4	1.2	1.5	-12.4	49.4*	-4.0
O=C(C[C@@H]1C[C@@H]2c3cc(NS(=O)(=O)c4ccc(F)cc4)ccc3O[C@@H]2[C@@H](CO)O1)NC1CCCC1	x	-1.9	x	2.7	-2.9	-13.2[16.7 µM]
C[C@H]1CN([C@@H](C)CO)C(=O)Cc2cc(NC(=O)C3CC3)ccc2O[C@H]1CN(C)C(=O)Nc1ccc(F)cc1	x	9.9	x	x	15.8	x
COc1ccc(N(C(=O)c2ccco2)C(C(=O)NC2CCCC2)c2ccncc2)cc1 (stereo not given)	-3.6	-0.5	1.3	-0.3	85.1	-8.4
CCCC(=O)c1c(NCCO)cc(C)oc1=O	1.6	x	-0.1	-8.9	14.1	-38.6
Cc1ccc(C)c(CNc2ccc(S(=O)(=O)N3CCCCC3)cc2)c1	-4.2	0.4	-1.0	33.1	-10.3	76.2*
COc1ccc(S(=O)(=O)/N=C2/NC(=O)/C(=C/c3ccco3)S2)cc1	-15.8	x	-4.8	70.0*	x	x
NC(=O)c1ccsc1NC(=O)c1ccc([N+](=O)[O-])o1	-8.8	2.0	0.5	89.4*	29.7	-146.9
Cc1cc(NC(=O)COc2ccc(C)c(C)c2)no1	-0.7	x	0.8	-27.7	11.7	-26.9
Cc1cccc(OCc2nnc(SCc3nc4ccccc4c(=O)[nH]3)o2)c1	45.5*	0.1	-0.1	x	x	x
CCC(=O)N[C@@H]1CC[C@H](CC(=O)OC)O[C@@H]1CO	x	-4.2	x	-0.2	6.7	-3.5[16.7 µM]
COc1ccc(-c2oc3ncnc(NCCCN(C)C)c3c2-c2ccc(OC)cc2)cc1	2.2	1.1	-0.1	17.1	107.4	15.2
Cc1nc2sc(C(c3ccco3)N3CCN(c4ccccc4)CC3)c(O)n2n1 (stereo not given)	-2.9	0.4	0.1	13.9	x	31.5
O=C(C[C@@H]1CC[C@@H](NC(=O)Cc2ccccn2)[C@H](CO)O1)NCCc1ccccc1	x	-3.0	x	x	26.1	-6.0[16.7 µM]
O=C(C1CCCC1)N1CCCCN2[C@H](CO)[C@@H](c3ccc(C#CC4CC4)cc3)[C@@H]2C1	x	-0.3	x	14.3	x	x
C#CCN(C(=O)c1ccc(OC2CCN(C(=O)CCOC)CC2)cc1)C1CCCCC1	2.3	102.7*	-1.2	0.5	-22.4	6.1
C[C@H](CO)N1C[C@H](C)[C@H](CN(C)C(=O)c2cccc(F)c2)Oc2ncc(-c3ccccc3)cc2C1=O	x	x	x	x	1.1	21.0[16.7 µM]
Cn1c(N)c(C(=O)CSc2nc3ccccc3n2-c2ccccc2)c(=O)n(C)c1=O	-15.0	4.4	2.1	x	63.4*	x
C[C@H]1CN([C@@H](C)CO)S(=O)(=O)c2ccc(C3=CCCC3)cc2O[C@H]1CN(C)Cc1ccccn1	x	-4.0	x	7.0	3.6	x
Cn1nnnc1Sc1ncnc2scc(-c3ccccc3Cl)c12	-11.5	-1.4	3.4	91.4*	35.6	38.8
CN1CCc2c(sc(NC(=O)c3ccc(S(=O)(=O)N4CCCCCC4)cc3)c2C(N)=O)C1	53.5*	4.2	-1.0	x	x	x
COc1ccc(CNC(=O)C[C@H]2CC[C@H]3[C@@H](COc4ccc(NC(=O)C5CC5)cc4C(=O)N3C)O2)cc1	x	91.3*	x	-7.3	3.6	-4.5[16.7 µM]
Cc1ccccc1CCN(C(=O)c1csnn1)C(C(=O)NC1CCCC1)c1ccncc1 (stereo not given)	-1.4	-2.6	-0.4	4.6	1.4	79.3*
CCCC(=O)Nc1ccc2c(c1)C(=O)N(C)C[C@H](OC)[C@H](C)CN(S(=O)(=O)c1cn(C)cn1)[C@@H](C)CO2	x	10.2	x	-13.7	6.7	x
O=C(C[C@@H]1C[C@H]2c3cc(NC(=O)Nc4ccc(C(F)(F)F)cc4)ccc3O[C@H]2[C@H](CO)O1)NCCc1ccccc1	x	-9.2	x	100.4*	-17.6	-7.3[16.7 µM]
SMILES	dFosB act	Cneo AK release	CDK5 inh	PAX8 reporter	GSIS activator	Env fusion inh
COc1cc(N2C(=O)C=CC2=O)c(OC)cc1Cl	-5.1	-6.5	4.3	109.6*	x	-2.1
CC(=O)NNC(=O)CSc1nnc(-c2ccccc2)c(-c2ccccc2)n1	-0.2	92.5*	-7.3	22.1	-0.4	1.8
CN1CCCCC(NC(=O)c2c(F)cccc2F)C1=O (stereo not given)	x	x	x	-6.4	22.3	6.6
CCN(CC)c1ccc(S(=O)(=O)N2CCCCC2)cc1NC(=O)CSCc1c(C)noc1C	-5.6	-0.2	-0.7	29.1	-24.0	62.3*
Cc1ccccc1-n1nc2c(c1NC(=O)c1cc3ccccc3oc1=O)CS(=O)(=O)C2	x	x	x	x	53.8*	-6.0
C[C@@H]1CN([C@H](C)CO)C(=O)c2cc(NC(=O)Nc3cccc4ccccc34)ccc2O[C@@H]1CN(C)C(=O)Nc1ccccc1	x	102.8*	x	5.9	-32.0	x
COc1ccc(C2=Nn3c(nnc3-c3ccncc3)SC2)cc1	-24.1	1.2	-0.7	x	x	96.2*
CCCNC(=O)[C@@H]1[C@@H](CO)[C@@H]2Cn3c(cccc3=O)[C@@H]2N1C(=O)C1CCC1	x	-1.4	x	x	-3.0	x
COc1ccc(-c2cc(=O)n(-c3nc4ccccc4[nH]3)[nH]2)cc1	-12.3	-1.6	1.3	x	x	66.1*
CCC(=O)N1[C@H](CO)[C@@H](c2ccccc2)[C@@H]1CN(CC)C(=O)NC1CCCC1	x	3.5	x	-4.8	1.2	x
COc1ccccc1N=Nc1ccc(O)c2ncccc12	-16.2	-7.8	0.8	19.6	-3.9	7.8
O=C(N/N=C/c1ccc(F)cc1)c1cc(-c2ccco2)nc2ccccc12	-16.9	38.5	1.1	21.4	x	-136.3
CC[C@]12c3[nH]c4ccc(Cl)cc4c3CCN1C(=O)[C@@H](CC(=O)NC/C=C(\C)CCC=C(C)C)C[C@@H]2C(=O)N1CCN(C(=O)C2CC2)CC1	-15.3	7.4	-0.6	74.7*	-41.3	11.2
CC(C)CC(=O)Nc1cccc(-c2nc3ncccc3o2)c1	-24.1	0.3	-1.3	-15.2	41.0*	-18.8
Cc1ccc(S(=O)(=O)CCC(=O)N(CCN2CCOCC2)c2nc3ccccc3s2)cc1	-2.3	0.9	1.4	-95.6	21.4	-23.6
COc1ccc(COCC23N=C4SCc5ccccc5C(=O)N4[C@H](c4ccccc4O2)[C@H]3COC(=O)c2ccccc2)cc1	x	2.1	x	-10.0	x	13.6[16.7 µM]
COc1ccc(-c2cc(C(=O)Nc3cccc(S(=O)(=O)NCc4ccco4)c3)c3ccccc3n2)cc1OC	-10.3	x	1.1	69.6*	-9.6	-7.8
COc1ccc(C(=O)NCc2ccccc2CN2CCCC2)cc1S(=O)(=O)N1CCOCC1	-7.5	0.8	0.0	-20.2	4.7	61.9*
COCCNC(=O)CCn1nc(-c2ccc(C)cc2)c2ccccc2c1=O	-7.0	0.1	0.0	13.0	2.5	7.2
CO[C@H]1CN(C)C(=O)c2cc(NS(=O)(=O)c3ccc(Cl)cc3)ccc2OC[C@@H](C)N(C)C[C@@H]1C	x	-6.3	x	8.9	-2.2	60.9*[16.7 µM]
C=CCc1ccc(OCCOc2ccc(/C=N/n3cnnc3)cc2OCC)c(OC)c1	4.3	0.3	0.8	x	61.3*	x
Cn1cnc(S(=O)(=O)N2CCCCN3[C@@H](CO)[C@@H](c4ccc(-c5ccccc5F)cc4)[C@@H]3C2)c1	x	1.6	x	-35.2	-16.4	x
CCOc1cccc2cc(C(=O)Nc3cc(C)on3)c(=O)oc12	3.3	-0.5	-1.2	x	45.1*	-32.4
O=C(NCCC1CCCCN1S(=O)(=O)c1ccccc1)C(=O)NCc1ccncc1 (stereo not given)	-5.5	0.2	0.0	67.9*	12.2	-12.8
